Reference: ChEMBL document CHEMBL1137280, “Synthesis and structure-activity studies of novel benzocycloheptanone oxazolidinone antibacterial agents” (Bioorg Med Chem Lett, 2006)
Converted amounts (≈) assume the structure as drawn.

Legend:
Assay type in all cases: functional
Escherichia coli = assay: Antibacterial activity against Escherichia coli by transcription and translation assay
In short: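 Coupled in vitro transcription and translation system from Escherichia coli with a luciferase reporter; inhibition is read as loss of luciferase signal.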

Staphylococcus aureus = assay: Antibacterial activity against Staphylococcus aureus UC-76 SA-1
In short: (§1)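 MIC determined by broth microdilution following Clinical and Laboratory Standards Institute (formerly NCCLS) guidelines, across a panel of Gram-positive and fastidious Gram-negative organisms.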

Streptococcus pneumoniae = assay: Antibacterial activity against Streptococcus pneumoniae SVI SP-3; in short: as §1
Streptococcus pyogenes = assay: Antibacterial activity against Streptococcus pyogenes C-203; in short: as §1
Enterococcus faecalis = assay: Antibacterial activity against Enterococcus faecalis MGH-2 EF1-1; in short: as §1
Haemophilus influenzae = assay: Antibacterial activity against Haemophilus influenzae HI3542; conditions: HI-3542; in short: as §1
Moraxella catarrhalis = assay: Antibacterial activity against Moraxella catarrhalis BC-3531; in short: as §1

| SMILES | IC50 (Escherichia coli) [µM] | MIC (Staphylococcus aureus) [µg/mL] | MIC (Streptococcus pneumoniae) [µg/mL] | MIC (Streptococcus pyogenes) [µg/mL] | MIC (Enterococcus faecalis) [µg/mL] | MIC (Haemophilus influenzae) [µg/mL] | MIC (Moraxella catarrhalis) [µg/mL] |
| --- | --- | --- | --- | --- | --- | --- | --- |
| CC(=O)NC[C@H]1CN(c2ccc3c(c2)CCCCC3)C(=O)O1 | 8 | 64 (≈ 212 µM) | 8 (≈ 26.5 µM) | 2 (≈ 6.61 µM) | > 64 |  |  |
| CC(=O)NC[C@H]1CN(c2ccc3c(c2)CCC/C(=C\c2cccn2C)C3=O)C(=O)O1 | 1.6 | 1 (≈ 2.45 µM) | 0.25 (≈ 0.614 µM) |  | 0.5 (≈ 1.23 µM) | 16 (≈ 39.3 µM) | 4 (≈ 9.82 µM) |
| CC(=O)NC[C@H]1CN(c2ccc3c(c2)CCCCC3=O)C(=O)O1 | 3.9 | 1 (≈ 3.16 µM) | 0.5 (≈ 1.58 µM) | 0.5 (≈ 1.58 µM) | 0.5 (≈ 1.58 µM) |  |  |
| CC(=O)NC[C@H]1CN(c2cnc3c(c2)CCCCC3=O)C(=O)O1 | 13 | 8 (≈ 25.2 µM) | 16 (≈ 50.4 µM) | 4 (≈ 12.6 µM) | 8 (≈ 25.2 µM) |  |  |
| CC(=O)NC[C@H]1CN(c2ccc3c(c2)CCC3=O)C(=O)O1 [PNU-82965] | 21 | 8 (≈ 27.7 µM) | 2 (≈ 6.94 µM) | 2 (≈ 6.94 µM) | 8 (≈ 27.7 µM) |  |  |
| CC(=O)NC[C@H]1CN(c2ccc3c(c2)C(=O)CCC3)C(=O)O1 | 4 | 32 (≈ 106 µM) | 8 (≈ 26.5 µM) | 16 (≈ 52.9 µM) | 16 (≈ 52.9 µM) |  |  |
| CC(=O)NC[C@H]1CN(c2ccc3c(c2)CCCCCC3=O)C(=O)O1 | 5.9 | 4 (≈ 12.1 µM) | 4 (≈ 12.1 µM) | 2 (≈ 6.05 µM) | 8 (≈ 24.2 µM) |  |  |
| CC(=O)NC[C@H]1CN(c2ccc3c(c2)CCCC=C3)C(=O)O1 | 1.3 | 1 (≈ 3.33 µM) | 0.5 (≈ 1.66 µM) | 0.5 (≈ 1.66 µM) | 1 (≈ 3.33 µM) |  |  |
| CC(=O)NC[C@H]1CN(c2ccc3c(c2)CCC/C(=C\c2ccsc2)C3=O)C(=O)O1 | 1.1 | 2 (≈ 4.87 µM) | 0.125 (≈ 0.305 µM) |  | 0.5 (≈ 1.22 µM) | 2 (≈ 4.87 µM) | 1 (≈ 2.44 µM) |
| CC(=O)NC[C@H]1CN(c2cc(F)c3c(c2)CCCCC3=O)C(=O)O1 | 9.4 | 8 (≈ 23.9 µM) | 2 (≈ 5.98 µM) | 2 (≈ 5.98 µM) | 4 (≈ 12 µM) |  |  |
| CC(=O)NC[C@H]1CN(c2ccc3c(c2)CCC/C(=C\c2cccc(C#N)c2)C3=O)C(=O)O1 | 1.7 | 0.5 (≈ 1.16 µM) | 0.25 (≈ 0.582 µM) |  | 0.25 (≈ 0.582 µM) | 32 (≈ 74.5 µM) | 2 (≈ 4.66 µM) |
| CC(=O)NC[C@H]1CN(c2ccc(N3CCOCC3)c(F)c2)C(=O)O1 [LINEZOLID] | 3.3 |  |  | 1 (≈ 2.96 µM) |  | 16 (≈ 47.4 µM) |  |
| CC(=O)NC[C@H]1CN(c2ccc3c(c2F)CCCCC3=O)C(=O)O1 | 8.9 | 16 (≈ 47.9 µM) | 4 (≈ 12 µM) | 8 (≈ 23.9 µM) | 8 (≈ 23.9 µM) |  |  |
| CC(=O)NC[C@H]1CN(c2cc(F)c3c(c2F)CCCCC3=O)C(=O)O1 | 14 | 32 (≈ 90.8 µM) | 8 (≈ 22.7 µM) | 16 (≈ 45.4 µM) | 16 (≈ 45.4 µM) |  |  |
| CC(=O)NC[C@H]1CN(c2cc(F)c3c(c2)CCCC=C3)C(=O)O1 | 9.3 | 2 (≈ 6.28 µM) | 1 (≈ 3.14 µM) | 1 (≈ 3.14 µM) | 2 (≈ 6.28 µM) |  |  |
| CC(=O)NC[C@H]1CN(c2ccc(C(C)=O)cc2)C(=O)O1 [DUP-721] | 7.5 | 2 (≈ 7.24 µM) | 2 (≈ 7.24 µM) | 1 (≈ 3.62 µM) | 2 (≈ 7.24 µM) |  |  |
| CC(=O)NC[C@H]1CN(c2cc3c(cc2F)C(=O)CCCC3)C(=O)O1 | 90 | 64 (≈ 191 µM) | 32 (≈ 95.7 µM) | 32 (≈ 95.7 µM) | 64 (≈ 191 µM) |  |  |

Second part, the compound after the results:

| IC50 (Escherichia coli) [µM] | MIC (Staphylococcus aureus) [µg/mL] | MIC (Streptococcus pneumoniae) [µg/mL] | MIC (Streptococcus pyogenes) [µg/mL] | MIC (Enterococcus faecalis) [µg/mL] | MIC (Haemophilus influenzae) [µg/mL] | MIC (Moraxella catarrhalis) [µg/mL] | SMILES |
| --- | --- | --- | --- | --- | --- | --- | --- |
| 2.7 | 1 (≈ 2.47 µM) | 0.25 (≈ 0.618 µM) |  | 0.5 (≈ 1.24 µM) | 16 (≈ 39.6 µM) | 4 (≈ 9.89 µM) | CC(=O)NC[C@H]1CN(c2ccc3c(c2)CCC/C(=C\c2ccccc2)C3=O)C(=O)O1 |
| 2.8 | 1 (≈ 2.07 µM) | 0.25 (≈ 0.518 µM) |  | 0.5 (≈ 1.04 µM) | 16 (≈ 33.2 µM) | 4 (≈ 8.29 µM) | CC(=O)NC[C@H]1CN(c2ccc3c(c2)CCC/C(=C\c2ccc(S(C)(=O)=O)cc2)C3=O)C(=O)O1 |
| 1.5 | 2 (≈ 4.07 µM) | 0.25 (≈ 0.509 µM) |  | 2 (≈ 4.07 µM) | 32 (≈ 65.1 µM) | 8 (≈ 16.3 µM) | CC(=O)NC[C@H]1CN(c2ccc3c(c2)CCC/C(=C\c2ccc(OCCN(C)C)cc2)C3=O)C(=O)O1 |
| 2.7 | 0.5 (≈ 1.18 µM) | 0.25 (≈ 0.592 µM) |  | 0.5 (≈ 1.18 µM) | 2 (≈ 4.73 µM) | 2 (≈ 4.73 µM) | CC(=O)NC[C@H]1CN(c2ccc3c(c2)CCC/C(=C\c2ccc(F)cc2)C3=O)C(=O)O1 |
| 1.2 | 1 (≈ 1.98 µM) | 0.125 (≈ 0.247 µM) |  | 0.5 (≈ 0.989 µM) | 16 (≈ 31.6 µM) | 4 (≈ 7.91 µM) | CC(=O)NC[C@H]1CN(c2ccc3c(c2)CCC/C(=C\c2ccc(OCCCN(C)C)cc2)C3=O)C(=O)O1 |
| 0.95 | 0.5 (≈ 1.19 µM) | 0.125 (≈ 0.297 µM) |  | 0.5 (≈ 1.19 µM) | 8 (≈ 19 µM) | 2 (≈ 4.76 µM) | CC(=O)NC[C@H]1CN(c2ccc3c(c2)CCC/C(=C\c2ccc(O)cc2)C3=O)C(=O)O1 |
| 2.6 | 1 (≈ 2.23 µM) | 0.25 (≈ 0.557 µM) |  | 0.5 (≈ 1.11 µM) | 16 (≈ 35.7 µM) | 4 (≈ 8.92 µM) | CC(=O)NC[C@H]1CN(c2ccc3c(c2)CCC/C(=C\c2ccc(CCO)cc2)C3=O)C(=O)O1 |
| 1.7 | 1 (≈ 2.47 µM) | 0.5 (≈ 1.23 µM) |  | 1 (≈ 2.47 µM) | 16 (≈ 39.5 µM) | 8 (≈ 19.7 µM) | CC(=O)NC[C@H]1CN(c2ccc3c(c2)CCC/C(=C\c2ccncc2)C3=O)C(=O)O1 |
